MEKK3 PB1 HTS – raises or lowers MEK5 binding to the human MEKK3 PB1 domain; Q99759; binding response (% of control), % at 10 µM; AID 1529; bead-based flow cytometry, Alexa488-MEK5 binding to MEKK3; actives lie on both sides; 0 = blocked by unlabeled MEK5, 100 = vehicle; hit rate 1.4% among 290,000;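 active = binding response more than 3 SD above or below the average of its plate-row segment, actives on both sides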;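 also: Alexa488 bead fluorescence after subtracting the streptavidin-only scavenger bead signal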
Target sequence (Q99759 whole entry, looked up, the tested form may be a part): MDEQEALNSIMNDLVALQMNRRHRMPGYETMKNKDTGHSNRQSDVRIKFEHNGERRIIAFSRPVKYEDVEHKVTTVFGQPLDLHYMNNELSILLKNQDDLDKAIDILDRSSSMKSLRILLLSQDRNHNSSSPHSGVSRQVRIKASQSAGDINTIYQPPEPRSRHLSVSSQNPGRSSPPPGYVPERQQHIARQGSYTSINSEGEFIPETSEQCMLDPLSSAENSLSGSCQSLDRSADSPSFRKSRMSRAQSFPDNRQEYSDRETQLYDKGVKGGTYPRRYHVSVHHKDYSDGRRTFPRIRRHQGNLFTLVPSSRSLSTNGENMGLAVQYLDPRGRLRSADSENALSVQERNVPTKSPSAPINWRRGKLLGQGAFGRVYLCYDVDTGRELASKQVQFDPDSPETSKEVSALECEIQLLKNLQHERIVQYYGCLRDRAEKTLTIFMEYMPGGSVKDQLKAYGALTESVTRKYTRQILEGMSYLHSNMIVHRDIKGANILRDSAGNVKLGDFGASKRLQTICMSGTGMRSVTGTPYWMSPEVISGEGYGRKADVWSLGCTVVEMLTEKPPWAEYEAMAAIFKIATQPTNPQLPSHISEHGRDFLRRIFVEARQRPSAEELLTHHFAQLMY
MEKK2 mut-MEK5 – signal of MEK5 binding to mutant human MEKK2 PB1 domain; bead flow cytometry, Alexa488-MEK5 binding to MEKK2 mutant; percent response, % at 10 µM; hit rate 0.35% among 290,000; AID 1530; in the data active = percent response above about 24%, passing the limit was not always enough
MEKK2wt PB1 HTS – raises or lowers MEK5 binding to wildtype human MEKK2 PB1 domain | Q9Y2U5 | bead flow cytometry, Alexa488-MEK5 binding to MEKK2 WT; actives lie on both sides | binding response (% of control), % at 10 µM | hit rate 1.1% among 290,000; in the data active = binding response below about 67% or above about 130%
WT yeast gro inh – growth inhibition of WT yeast, mitochondrial fusion screen. mitochondrial fusion phenotypic screen, WT strain. inhibition, % at 10 µM. hit rate 2.1% among 190,000; in the data active = inhibition above about 58%; tested in S. cerevisiae
ABCB1 inh – blocks JC-1 efflux by human ABCB1 transporter; P08183; CCRF-Adr cells, flow cytometry; inhibition, % at 6.6 µM; hit rate 0.067% among 190,000; in the data active = inhibition above about 40%;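 also: 0% = vehicle and 100% = reference inhibitor; higher value means more JC-1 retained so stronger ABCB1 efflux block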
ABCG2 inh – human ABCG2 inhibition, ABCB1 as counter-screen | Q9UNQ0 | IgMXP3 cells, JC-1 efflux, flow cytometry | AID 1325 | hit rate 0.1% among 190,000 | inhibition, % at 6.6 µM;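 active = inhibition above 80%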;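 also: 0% = DMSO and 100% = nicardipine control wells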
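System: two drug-resistant human cell lines, ABCG2 and ABCB1; controls: nicardipine high and DMSO low controls; times: 10 min exposure at 25 °C with rotation, no wash; detection: flow cytometry of retained JC-1 fluorescence; read-out basis: percent efflux inhibition, scaled nicardipine 100% to DMSO 0%; doses: one concentration, 6.6 µM final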
MEKK2wt confirm – raises or lowers MEK5 binding to wildtype human MEKK2, retest | shares compounds with MEKK3 PB1 HTS | bead flow cytometry, Alexa488-MEK5 binding to MEKK2 WT; actives lie on both sides | binding response (% of control), % at 10 µM | hit rate 2.4% among 5,900; in the data active = binding response below about 16% or above about 210%; inactive = in between
MEKK2mut confirm – signal of MEK5 binding to mutant human MEKK2, retest. shares compounds with MEKK3 PB1 HTS. bead flow cytometry, Alexa488-MEK5 binding to MEKK2 mutant. percent response, % at 10 µM. hit rate 2% among 5,900; in the data active = percent response mostly above about 71%, no sharp cut-off; inactive = mostly below about 38%;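 also: higher means compound restores mutant binding toward wildtype level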
MEKK3-MEK5 inh – MEKK3-MEK5 PB1 inhibition, single concentration confirmation. shares compounds with MEKK3 PB1 HTS. bead flow cytometry, Alexa488-MEK5 binding to MEKK3; stronger effect = lower value. binding response (% of control), % at 10 µM. hit rate 1.8% among 5,900;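 active = binding response below 72% of control, or above a set upper limit, though filed actives all read lower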;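 also: 100% = DMSO only wells and 0% = binding blocked by excess unlabeled MEK5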
The depositor's hits bear a star; . = no result given; [ ] = remark or other dose. An excerpt weighted towards active compounds, which were near 3.5% of everything screened.

SMILES	MEKK3 PB1 HTS	MEKK2 mut-MEK5	MEKK2wt PB1 HTS	WT yeast gro inh	ABCB1 inh	ABCG2 inh	MEKK2wt confirm	MEKK2mut confirm	MEKK3-MEK5 inh
COc1ccccc1OCC(=O)Nc1c2c(nn1-c1ccccc1)CS(=O)(=O)C2	96.0	-6.0	95.0	.	.	.	.	.	.
COc1cc(CNc2ccc(O)cc2)cc(Br)c1OCc1ccccc1	101.0	0.0	111.0	7.4	0.9	3.4	.	.	.
O=C(Nc1nc2ccccc2[nH]1)C1CCCO1 (stereo not drawn)	101.0	-3.0	102.0	-0.1	0.1	0.1	.	.	.
COc1cc2c(cc1NC(=S)NC(=O)c1c(OC)cccc1OC)oc1ccccc12	129.0*	0.0	102.0	2.8	-0.1	1.5	85.0	-11.0	96.0
COc1cc2ccccc2cc1C(=O)Nc1sc2c(c1C(N)=O)CCN(C(C)C)C2	107.0	29.0*	150.0*	.	.	.	170.0	42.0	110.0
O=c1ccc2ccc(OCc3ccccc3)cc2o1	98.0	-1.0	98.0	.	.	.	.	.	.
Cc1cc(S(=O)(=O)N2CCN(c3ncccn3)CC2)ccc1-n1cnnn1	101.0	-3.0	102.0	-9.5	0.0	0.0	.	.	.
ON=C1c2cc(OCCN3CCCCC3)ccc2-c2ccc(OCCN3CCCCC3)cc21	117.0	31.0*	232.0*	.	.	.	180.0	48.0	105.0
COc1ccccc1OCC(=O)NCCSCc1ccc(Cl)cc1	132.0*	0.0	108.0	36.0	-0.1	-1.1	97.0	-7.0	100.0
CC(=O)c1c(C)[nH]c(C(=O)Nc2ccccn2)c1C	95.0	-6.0	97.0	.	.	.	.	.	.
COC(=O)C(Cc1ccc(O)cc1)NC(=O)C(C)Oc1ccccc1 (stereo not drawn)	0.0*[inhibitor]	-39.0	-5.0*[inhibitor]	-10.2	-0.2	-0.3	106.0	8.0	107.0
CCOCCCn1c(=S)[nH]c2cc(C(=O)N3CCN(C4CCCCC4)CC3)ccc2c1=O	102.0	3.0	102.0	.	.	.	.	.	.
CCOC(=O)c1cn(Cc2ccccc2)c(C(=O)OC(C)(C)C)c1O	103.0	6.0	108.0	.	.	.	.	.	.
CCOC(=O)C1(C)NC(c2ccc(OC)cc2OC)C2C(=O)N(c3cccc(OC)c3)C(=O)C21 (stereo not drawn)	104.0	3.0	98.0	-8.9	0.4	1.3	.	.	.
COc1ccc(C(=O)/C=C/Nc2ccc([N+](=O)[O-])cc2)cc1	70.0*[inhibitor]	-1.0	91.0	-3.0	-0.2	12.8	101.0	2.0	103.0
C[C@@H](NCCc1ccc(O)cc1)[C@@H](O)c1ccc(O)cc1	115.0	5.0	117.0	.	.	.	.	.	.
O=S(=O)(c1ccc(F)cc1)N1CCN(c2ncccn2)CC1	134.0*	28.0	118.0	.	.	.	108.0	10.0	109.0
O=S(=O)(Cc1ccccc1)N1CCN(Cc2ccc(F)cc2Cl)CC1	107.0	2.0	104.0	.	.	.	.	.	.
CCOC(=O)C1=C(c2ccccc2)NC(N)=NC1c1ccc(OCc2ccc(Cl)cc2)c(OC)c1 (stereo not drawn)	105.0	82.0*	248.0*	.	.	.	251.0*	121.0*	112.0
Cc1cc2c(Nc3ccc(C(=O)O)cc3)ncnc2s1	101.0	1.0	103.0	.	.	.	.	.	.
COc1cccc(CCNC(=O)CCc2nnc(Cc3cc(OC)ccc3OC)o2)c1	103.0	3.0	104.0	.	.	.	.	.	.
CCCCC(=O)N(c1ccc(C(=O)O)cc1)c1nc(-c2ccc(Cl)cc2)c(CC)s1	3.0*[inhibitor]	-60.0	3.0*[inhibitor]	19.3	-0.1	0.0	93.0	-7.0	104.0
CCC(=O)Nc1ccc(C(=O)CSc2nnc(-c3ccc(NS(C)(=O)=O)cc3)n2C)cc1OC	73.0*[inhibitor]	-1.0	94.0	-4.3	-0.3	-2.9	103.0	4.0	104.0
Cn1c(=O)c2c(SCCN3CCOCC3)nc(C3CCCC3)nc2n(C)c1=O	58.0*[inhibitor]	-4.0	74.0	-31.2	1.9	3.1	104.0	-2.0	99.0
CCN(CC)c1ccc(/C=C(/C#N)c2nc3ccc(C)cc3[nH]2)c(OC(C)C)c1	115.0	95.0*	78.0	27.6	15.6	31.0	91.0	-18.0	89.0
SMILES	MEKK3 PB1 HTS	MEKK2 mut-MEK5	MEKK2wt PB1 HTS	WT yeast gro inh	ABCB1 inh	ABCG2 inh	MEKK2wt confirm	MEKK2mut confirm	MEKK3-MEK5 inh
Cc1ccc(S(=O)(=O)Nn2c(O)c(C=C3N=c4ccccc4=N3)sc2=S)cc1	99.0	-3.0	83.0	.	.	.	.	.	.
Clc1ccc(SCc2csc(N3CCOCC3)n2)cc1	74.0*[inhibitor]	-32.0	75.0	.	.	.	95.0	-4.0	97.0
CC(=O)Nc1ccc(-c2cc(C(=O)O)c3ccc(C)cc3n2)cc1	95.0	-1.0	98.0	.	.	.	.	.	.
O=C(Nc1ccc(SC(F)F)cc1)C12CCC(CC1)C2	134.0*	0.0	104.0	-9.0	5.6	6.4	78.0	-13.0	87.0
O=C(c1ccccc1)c1ccc(Oc2ncccn2)cc1	0.0*[inhibitor]	-17.0	-1.0*[inhibitor]	-15.3	0.7	5.4	103.0	2.0	101.0
Cc1ccc2oc(C(=O)NCc3ccc4c(c3)OCO4)c(C)c2c1	98.0	3.0	100.0	19.5	0.1	0.4	.	.	.
C=CCn1c(SCC(=O)N(CC)CC)nc(O)cc1=O	102.0	5.0	107.0	9.1	-0.3	-1.5	.	.	.
CC(=O)OCC1=C(C(=O)O)N2C(=O)C(NC(=O)C(C)Cn3nc(C)c(Cl)c3C)C2SC1 (stereo not drawn)	98.0	-7.0	103.0	-4.9	0.8	5.2	.	.	.
O=C1CC(c2ccccc2)CC(O)=C1C=NCCCN1CCOCC1 (stereo not drawn)	81.0*[inhibitor]	-11.0	89.0	1.3	-0.5	5.8	100.0	-7.0	103.0
CCCCCCCCCCn1c2c(c(=N)c3c1CCC3)CCC2	108.0	10.0	140.0*	2.6	0.8	3.5	110.0	6.0	96.0
CC(C)c1nc2ccc(Br)cn2c1NC1CCCC1	129.0*	49.0	123.0	-1.3	0.4	0.3	99.0	-2.0	100.0
Fc1ccc(COc2ccc(Br)cc2CNCc2ccncc2)cc1	100.0	17.0	114.0	13.3	3.6	11.8	.	.	.
CCc1ccc(C(=O)NC(CCSC)C(=O)OC)cc1 (stereo not drawn)	3.0*[inhibitor]	4.0	3.0*[inhibitor]	0.0	0.7	2.7	93.0	-5.0	100.0
O=C(Cn1c(C(F)(F)F)nc2ccccc21)OCC(=O)c1c[nH]c2ccccc12	101.0	10.0	63.0*[inhibitor]	-9.9	-0.6	11.1	96.0	1.0	97.0
CCn1c(SC)nnc1C1CCCN(CC(=O)Nc2ccccc2N2CCOCC2)C1 (stereo not drawn)	100.0	-3.0	102.0	.	.	.	.	.	.

Source: PubChem BioAssay (several laboratories)
